Published values of several laboratories.
Protocols differ between the studies behind these lines.
Cell line: A549
Read-out: cell growth or viability

SMILES | method | time | IC50 [µM]
Nc1ccn([C@@H]2O[C@H](CO)[C@@H](O)C2(F)F)c(=O)n1 | CCK-8 | 72 h | 0.0151
O=C(NC(=S)NCCNC(=S)NC(=O)c1ccc2ccccc2c1)c1ccc2ccccc2c1 | – | 48 h | 2.73
Cn1c(=O)c2c(ncn2Cc2nnc(SCC(=O)Nc3ccc(Cl)c(Cl)c3)n2-c2ccccc2)n(C)c1=O | MTT | – | 80.6
COc1ccccc1NCC(O)COc1cccc2[nH]c3ccccc3c12 (centres unmarked) | CCK-8 | 72 h | 86.8
CCN(CC)CCNC(=O)c1c(C)[nH]c(/C=C2\C(=O)Nc3ccc(F)cc32)c1C | – | – | 3.06
O=C(Nc1nnc(-c2cc3ccccc3[nH]2)s1)c1cc2c([nH]c3ccccc32)c(-c2ccccc2)n1 | MTT | 72 h | 3
CN1C(=O)/C(=N\NC(=O)c2cc3ccccc3[nH]2)c2cc(Cl)ccc21 | – | – | 2.13
CCC(=O)Nc1cc(Nc2nc(Nc3cnn(C)c3)c3sccc3n2)c(OC)cc1N(C)CCN(C)C | MTT | – | 7.06
COc1ccccc1OCCN1CCOC(COc2cccc3[nH]c4ccccc4c23)C1 (centres unmarked) | CCK-8 | 72 h | > 100
COc1c(C)cnc(COc2ccc(NC(=O)Nc3cccc(C(F)(F)F)c3)cc2)c1C | MTT | 72 h | 20.2
CCC(=O)Nc1cc(Nc2nc(N3CCc4sccc4C3)c3cccnc3n2)c(OC)cc1N1CCOCC1 | MTT | – | > 50
O=C(NNC(=O)c1ccc(Nc2nccc(-c3ccc(Cl)cc3)n2)cc1)NC1CCCCC1 | MTT | 24 h | > 40
COc1cc([C@@H]2c3cc4c(cc3[C@@H](O[C@@H]3O[C@@H]5CO[C@@H](C)O[C@H]5[C@H](O)[C@H]3O)[C@H]3COC(=O)[C@H]23)OCO4)cc(OC)c1O | fluorescence | 48 h | 4.1
Cc1cc(C)n(-c2nc(NN=Cc3c[nH]c4ccccc34)nc(Nc3ccc(Br)cc3)n2)n1 | SRB | 72 h | 6.1
CCOC(=O)/C=C1\S/C(=N\C(=O)c2ccc3ccccc3c2)N(C2CCCCC2)C1=O | – | 48 h | 13.8
CN(C)CCn1cccc1/C=N/NC(=O)Nc1cc2c(Nc3ccc(F)c(Cl)c3)ncnc2cc1O[C@H]1CCOC1 | MTT | 72 h | 1.84
O=c1[nH]cc(S(=O)(=O)Nc2cccc(-c3nnc(-c4cccc(Cl)c4)o3)c2)c(=O)[nH]1 | MTT | 24 h | 0.78
O=C(NCCc1ccccc1)NNC(=O)c1ccc(Nc2nccc(-c3cccnc3)n2)cc1 | MTT | – | 23.7
NNC(=O)c1ccncc1 | MTT | 72 h | > 450
CC(=O)OCCOC(=O)[C@]1(C)CC[C@]2(C)CC[C@]3(C)C4=CC=C5C(=CC(=O)C(O)=C5C)[C@]4(C)CC[C@@]3(C)[C@@H]2C1 | MTT | 48 h | 3.19
O=C(N/N=C/c1cccn1CCCN1CCOCC1)Nc1cc2c(Nc3ccc(F)c(Cl)c3)ncnc2cc1O[C@H]1CCOC1 | MTT | 72 h | 5.62

SMILES | method | time | IC50 [µM]
CS(=O)(=O)c1ccc(-n2cc(/C=N/N=c3\[nH]c(-c4ccc(Br)cc4)cs3)c(-c3ccc(Br)cc3)n2)cc1 | MTT | 48 h | 9.41
C=C(Cl)C(=O)Nc1cc(Nc2nc(Nc3cnn(C)c3)c3sccc3n2)c(OC)cc1N1CCN(C)CC1 | MTT | – | 0.655
COc1ccc(-c2csc(Nc3ccc4c(O)ncnc4c3)n2)cc1 | MTT | – | 25
O=C(N/N=C/CN1CCOCC1)Nc1cc2c(Nc3ccc(F)c(Cl)c3)ncnc2cc1O[C@H]1CCOC1 | MTT | 72 h | 5.62
O=C(NC(=S)NC1CCCCC1)c1ccc2ccccc2c1 | – | 48 h | 5.72
NS(=O)(=O)OC[C@@H]1C[C@@H](n2ccc3c(N[C@H]4CCc5ccccc54)ncnc32)C[C@@H]1O | CCK-8 | 72 h | 0.8
COc1cc2ncnc(Nc3ccc(F)c(Cl)c3)c2cc1NC(=O)N/N=C/CN1CCN(C)CC1 | MTT | 72 h | 6.6
CC(C)=CCC[C@](C)(O)[C@H]1CC[C@]2(C)[C@@H]1[C@H](O)C[C@@H]1[C@@]3(C)CC[C@H](O[C@@H]4O[C@H](CO)[C@@H](O)[C@H](O)[C@H]4O[C@@H]4O[C@H](CO)[C@@H](O)[C@H](O)[C@H]4O)C(C)(C)[C@@H]3CC[C@]12C | MTT | 72 h | > 100
CCN(CC)C/C=N/NC(=O)Nc1cc2c(Nc3ccc(F)c(Cl)c3)ncnc2cc1O[C@H]1CCOC1 | MTT | 72 h | 4.32
C=C(Cl)C(=O)Nc1cc(Nc2nc(N3CCCC3)c3sccc3n2)c(OC)cc1N(C)CCN(C)C | MTT | – | 4.54
COc1ccc(NC(=O)Nc2ccc(OCc3nccc(OCC(F)(F)F)c3C)cc2)cc1 | MTT | 72 h | 12.5
COc1ccccc1/C=C/CNCC(O)COc1cccc2[nH]c3ccccc3c12 (centres unmarked) | CCK-8 | 72 h | 7.9
O=C(CN1C(=O)/C(=C/c2cccc(Br)c2)SC1=S)Nc1ccccc1 | MTT | – | 25.5
CN1C(=O)/C(=N\NC(=O)c2cc3ccccc3[nH]2)c2cc(Br)ccc21 | – | – | 1.49
COc1c2c(cc3c1OCO3)[C@]13C=C[C@H](OC)C[C@H]1N(C2)C[C@H]3OC(=O)c1cccc(C)c1 | WST-1 | – | > 10
COc1cccc2c1C(=O)c1c(O)c3c(c(O)c1C2=O)C[C@@](O)(C(=O)CO)C[C@@H]3O[C@H]1C[C@H](N)[C@H](O)[C@H](C)O1 | SRB | – | 0.62
COc1ccnc(COc2ccc(NC(=O)Nc3cc(F)cc(F)c3)cc2)c1OC | MTT | 72 h | 17.3
CC1=C(O)C(=O)C=C2C1=CC=C1[C@@]2(C)CC[C@@]2(C)[C@@H]3C[C@](C)(C(=O)OCCCn4ccc5ccccc54)CC[C@]3(C)CC[C@]12C | MTT | 48 h | > 100
C=CC(=O)Nc1cc(Nc2nc(N3CCc4sccc4C3)c3cccnc3n2)c(OC)cc1N(C)C | MTT | – | > 50
Oc1ncnc2cc(Nc3nc(-c4ccc(C(F)(F)F)cc4)cs3)ccc12 | MTT | – | 14.8
